Source: PubChem BioAssay
The source made the active and inactive calls.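 Rule for the calls, unless noted: active = viability at or below 30% in both replicate assays; inconclusive = viability at or below 30% in just one of the two assays; inactive = the rest.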

Columns and labels:
[1] = Her2 expression decrease, cell viability multiplex – SKBR3 breast tumor cells, AlphaScreen, ATP viability, primary screen (AID 461;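 active = Her2 level under about 52% in both replicate screens, with viability over 70% of control, limit read from the data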;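 for Her2 level: lower value means less Her2 protein in the cells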;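 for viability: percent of carrier control wells set as 100% viability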); conditions: SKBR3 Her2 protein level, 18-24 h, measured here: SKBR3 viability, ATP luminescence, at 10 µM
[2] = target: Receptor tyrosine-protein kinase erbB-2 (Homo sapiens) (UniProt P04626); experiment: as above; conditions: 18-24 h, at 10 µM, stronger effect = lower value
[3] = reduced viability of SK-BR-3 breast cancer cells – cell-based, 24 h, human, pilot screen (AID 572;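 active = viability at or below 10% of carrier control in both of two separate runs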;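 note: compound exposure lasted between 18 and 24 h rather than exactly 24 h; 100% = carrier-treated control wells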); conditions: SK-BR-3 viability, CellTiter-Glo luminescence, at 10 µM, stronger effect = lower value
[4] = HUVEC growth inhibition – cell-based, human, primary screen (AID 575); conditions: HUVEC proliferation, CellTiter-Glo luminescence, 72 h; at 10 µM; stronger effect = lower value;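 note: 100% = median of untreated cell wells with 0.1% DMSO on each plate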
How it was run: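 System – primary HUVEC, no more than 12 passages · Medium – Low-serum (2% FBS) EBM, supplemented · Times – 72 h exposure, 37 °C, 5% CO2, 30 min RT equilibration · Measured by – luminescent ATP assay · Read-out – % viability relative to median vehicle-well signal on each plate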

[5] = H69AR cell proliferation blockers – human, duplicate replicates, primary screen (AID 580;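 active = viability at or under a set limit in both replicates, limit being median viability minus 3 SD, cut at about 48% in these data, passing the limit was not always enough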;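 note: 100% = mean luminescence of untreated wells and 0% = no signal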); conditions: H69AR lung tumor cells viability, ATP luminescence, 72 h; at 10 µM; stronger effect = lower value
[6] = MRP1 drug-resistance reversers in H69AR cells – cell-based, doxorubicin co-treatment, pilot screen (AID 601;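 active = viability loss from added drug above about 55%, and viability with drug at most 40%, in both replicates, limit read from the data, passing the limit was not always enough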); conditions: CellTiter-Glo, 72 h, at 10 µM; for differential viability (reversal): stronger effect = higher value
[7] = yeast transport mutant growth inhibition pilot in 384-well plates, post-Golgi transport modulator project (AID 636; in the data active = inhibition above about 31%); conditions: absorbance 615 nm, about 18 h, stronger effect = higher value
[8] = growth suppression of yeast trafficking mutant, preliminary HTS, modulators of trafficking downstream of Golgi apparatus project, 1536-format plate, OD 615 nm (AID 637; in the data active = inhibition above about 30%); conditions: yeast transport mutant growth, absorbance 615 nm, 18 h; stronger effect = higher value
[9] = H69AR cells + 2 uM doxorubicin, measured here: viability with 2 uM doxorubicin, stronger effect = lower value
[10] = H69AR cells, compound alone cytotoxicity

Receptor tyrosine-protein kinase erbB-2 (Homo sapiens), sequence (P04626 whole entry, looked up): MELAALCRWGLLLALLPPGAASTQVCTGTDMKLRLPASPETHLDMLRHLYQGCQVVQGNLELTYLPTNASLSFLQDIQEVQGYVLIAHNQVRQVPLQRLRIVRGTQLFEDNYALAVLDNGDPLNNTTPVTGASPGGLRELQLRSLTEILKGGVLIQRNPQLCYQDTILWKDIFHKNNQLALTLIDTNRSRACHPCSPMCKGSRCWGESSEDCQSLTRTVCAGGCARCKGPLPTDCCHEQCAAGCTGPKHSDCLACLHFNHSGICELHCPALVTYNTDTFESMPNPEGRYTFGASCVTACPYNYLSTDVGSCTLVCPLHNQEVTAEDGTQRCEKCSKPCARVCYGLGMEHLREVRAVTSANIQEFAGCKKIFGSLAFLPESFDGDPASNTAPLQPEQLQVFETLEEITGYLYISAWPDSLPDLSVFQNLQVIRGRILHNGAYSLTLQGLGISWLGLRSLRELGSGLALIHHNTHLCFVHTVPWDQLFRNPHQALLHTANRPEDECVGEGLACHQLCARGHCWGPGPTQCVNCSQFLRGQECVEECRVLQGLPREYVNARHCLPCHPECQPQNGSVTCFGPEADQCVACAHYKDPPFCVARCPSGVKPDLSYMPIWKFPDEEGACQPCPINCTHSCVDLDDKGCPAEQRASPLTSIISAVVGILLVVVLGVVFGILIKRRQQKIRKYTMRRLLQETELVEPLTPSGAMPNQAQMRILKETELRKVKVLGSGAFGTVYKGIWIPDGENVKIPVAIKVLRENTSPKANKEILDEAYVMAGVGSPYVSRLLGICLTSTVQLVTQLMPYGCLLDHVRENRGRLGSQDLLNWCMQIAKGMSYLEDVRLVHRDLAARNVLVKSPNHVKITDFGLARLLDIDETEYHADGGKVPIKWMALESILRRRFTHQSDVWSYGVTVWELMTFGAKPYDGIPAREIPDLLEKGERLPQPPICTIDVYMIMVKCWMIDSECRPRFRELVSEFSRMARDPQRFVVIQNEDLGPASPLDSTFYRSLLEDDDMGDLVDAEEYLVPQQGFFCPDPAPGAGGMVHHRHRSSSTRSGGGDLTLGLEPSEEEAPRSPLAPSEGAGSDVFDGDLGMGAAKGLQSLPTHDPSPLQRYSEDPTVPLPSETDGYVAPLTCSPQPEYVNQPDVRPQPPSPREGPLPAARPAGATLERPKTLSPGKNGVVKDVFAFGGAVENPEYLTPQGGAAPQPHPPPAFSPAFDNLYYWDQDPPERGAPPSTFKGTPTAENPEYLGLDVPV

Row | SMILES | viability [1] [%] | Her2 level [2] | viability [3] | viability [4] | viability [5] | differential viability (reversal) ([6]; H69AR cells + 2 uM doxorubicin) | viability [6, 9] [%] | viability [6, 10] [%] | inhibition [7] | inhibition [8]
1 | CCSCCNC(=O)c1cc(-n2cnnc2)ccc1Cl | 138 | 106% (inactive) | 138% (inactive) | 108% (inactive) | 86.3% (inactive) | 0.415% (inactive) | 85.9 | 86.3 | -3.47% (inactive) | -1.48% (inactive)
2 | Cc1ccc(-c2noc(CCC(=O)NCC3CCN(Cc4cccc(C)c4)CC3)n2)cc1 | 93.5 | 82.5% (inactive) | 93.5% (inactive) | 53.9% (inactive) | 84.6% (inactive) | -11% (inactive) | 95.6 | 84.6 | -4.87% (inactive) | 1.83% (inactive)
3 | Brc1ccc(-c2csc(/N=C/N3CCOCC3)n2)cc1 | 113 | 100% (inactive) | 113% (inactive) | 85% (inactive) | 97.6% (inactive) | 5.1% (inactive) | 92.5 | 97.6 | -4.4% (inactive) | -7.1% (inactive)
4 | Cc1cc(NC(=O)CCC(=O)N(CC(=O)NC2CCCC2)Cc2ccc(F)cc2)no1 | 101 | 94% (inactive) | 101% (inactive) | 88.9% (inactive) | 95.6% (inactive) | 12.9% (inactive) | 82.7 | 95.6 | -5.87% (inactive) | -5.08% (inactive)
5 | Cc1cc(C)c2c(n1)sc1c(N3CCOCC3)ncnc12 | 91 | 90% (inactive) | 91% (inactive) | 25.4% (active) | 76.6% (inactive) | 0.885% (inactive) | 75.7 | 76.6 | -6.35% (inactive) | 0.67% (inactive)
6 | Cc1cccc(N2C(=O)CC(N3CCN(Cc4ccc(Cl)cc4)CC3)C2=O)c1 (stereo not given) | 104 | 100% (inactive) | 104% (inactive) | 94.7% (inactive) | 99.2% (inactive) | 12.2% (inactive) | 86.9 | 99.2 | -3.87% (inactive) | 0.82% (inactive)
7 | O=C(CN1CCCC1)Nc1ccc(NC(=O)Nc2ccccc2)cc1 | 92.5 | 110% (inactive) | 92.5% (inactive) | 75.3% (inactive) | 95.3% (inactive) | 0.39% (inactive) | 94.9 | 95.3 | 0% (inactive) | -6.39% (inactive)
8 | CS(=O)(=O)N1CCCC(C(=O)NCCCN2CCc3ccccc3C2)C1 (stereo not given) | 93 | 102% (inactive) | 93% (inactive) | 102% (inactive) | 95.1% (inactive) | 7.38% (inactive) | 87.8 | 95.1 | -0.91% (inactive) | -8.89% (inactive)
9 | COc1ccc2oc(=O)c(C(=O)N3CCN(c4ccccc4F)CC3)cc2c1 | 97.5 | 95.5% (inactive) | 97.5% (inactive) | 108% (inactive) | 88.1% (inactive) | -9.48% (inactive) | 97.6 | 88.1 | -6.4% (inactive) | -3.65% (inactive)
10 | CC(=O)Nc1c(Cl)n(C(C)=O)c2ccccc12 | 85 | 65% (inactive) | 85% (inactive) | 71.6% (inactive) | 84% (inactive) | -6.37% (inactive) | 90.4 | 84 | -7.57% (inactive) | 5.5% (inactive)
11 | Cc1nc2ccccc2n1CCC(=O)Nc1cccc(F)c1 | 88 | 90% (inactive) | 88% (inactive) | 93.6% (inactive) | 79.9% (inactive) | -10.1% (inactive) | 90 | 79.9 | 0.38% (inactive) | -5.33% (inactive)
12 | COC(=O)c1cn(C(=O)OC)c2ccccc12 | 96.5 | 102% (inactive) | 96.5% (inactive) | 85.1% (inactive) | 87.7% (inactive) | -0.61% (inactive) | 88.3 | 87.7 | -4.87% (inactive) | 4.1% (inactive)
13 | CCOc1ccccc1NC(=O)CSc1c(C)n[nH]c1C | 90 | 88% (inactive) | 90% (inactive) | 109% (inactive) | 113% (inactive) | 19.8% (inactive) | 92.7 | 113 | -3.07% (inactive) | -3.71% (inactive)
14 | O=C(COc1ccc(Cl)cc1)Nc1nc(-c2cccs2)cs1 | 96 | 74.5% (inactive) | 96% (inactive) | 79.9% (inactive) | 77.5% (inactive) | -7.15% (inactive) | 84.6 | 77.5 | 3.55% (inactive) | 0.18% (inactive)
15 | COCCn1nnnc1C(C(C)C)N1CCN(C(=O)c2ccco2)CC1 (stereo not given) | 92.5 | 112% (inactive) | 92.5% (inactive) | 99.2% (inactive) | 96.7% (inactive) | -1.47% (inactive) | 98.2 | 96.7 | 3.77% (inactive) | 15.6% (inactive)
16 | Cc1cc(Cl)c(S(=O)(=O)NC2CCCCC2)cc1OCC(=O)Nc1nncs1 | 107 | 88% (inactive) | 107% (inactive) | 86.5% (inactive) | 90.1% (inactive) | -3.42% (inactive) | 93.6 | 90.1 | -4.74% (inactive) | -3.17% (inactive)
17 | O=C1NC(Nc2ccccn2)(C(F)(F)F)C(=O)N1c1ccc(F)cc1 (stereo not given) | 102 | 89% (inactive) | 102% (inactive) | 107% (inactive) | 103% (inactive) | -0.015% (inactive) | 103 | 103 | -5.47% (inactive) | 1.64% (inactive)
18 | CCOc1cc(C2C(C(=O)c3ccccc3)=C(C(=O)OC)Nc3nnnn32)ccc1O (stereo not given) | 113 | 96% (inactive) | 113% (inactive) | 91.6% (inactive) | 97.6% (inactive) | 16.4% (inactive) | 81.2 | 97.6 | -1.84% (inactive) | -5.45% (inactive)
19 | Cc1cnc(SCCc2ccncc2)nc1C | 97 | 109% (inactive) | 97% (inactive) | 109% (inactive) | 86.6% (inactive) | 9.61% (inactive) | 76.9 | 86.6 | -2.05% (inactive) | 5.17% (inactive)
20 | O=C(c1ccccc1)N1CCCCC(Sc2nnnn2-c2ccccc2)C1=O (stereo not given) | 89.5 | 104% (inactive) | 89.5% (inactive) | 82.7% (inactive) | 104% (inactive) | 12.6% (inactive) | 91.1 | 104 | -6.13% (inactive) | -0.32% (inactive)
21 | CCOc1ccc(-c2nnn(CC(=O)N3CCN(c4ccc(F)cc4)CC3)n2)cc1OCC | 111 | 102% (inactive) | 111% (inactive) | 76% (inactive) | 81.9% (inactive) | -10.1% (inactive) | 92 | 81.9 | -2.93% (inactive) | -0.33% (inactive)
22 | CCn1nc(NC(=O)c2cccnc2)c2cc3ccccc3nc21 | 90 | 70.5% (inactive) | 90% (inactive) | 84.4% (inactive) | 89.8% (inactive) | 15.2% (inactive) | 74.6 | 89.8 | -8.38% (inactive) | -3.17% (inactive)
23 | CN(C)c1ccc(NC(=O)c2cc3c(=O)n4ccccc4nc3n2C)cc1 | 87.5 | 72.5% (inactive) | 87.5% (inactive) | 97.8% (inactive) | 80.3% (inactive) | -3.47% (inactive) | 83.8 | 80.3 | -0.54% (inactive) | 14.1% (inactive)
24 | Cc1cccc(C2c3c(n(C)c(=O)n(C)c3=O)N=C3c4ccccc4C(=O)C32)c1 (stereo not given) | 101 | 82.5% (inactive) | 101% (inactive) | 43.8% (inactive) | 24.3% (active) | -9.63% (inactive) | 34 | 24.3 | -7.47% (inactive) | 0.32% (inactive)
25 | CCc1nn2c(N3CCOCC3)cc(C)nc2c1-c1ccc(F)cc1 | 92 | 84% (inactive) | 92% (inactive) | 86.2% (inactive) | 93.4% (inactive) | 31.5% (inactive) | 62 | 93.4 | -6.16% (inactive) | 1.75% (inactive)
26 | CCN(CC)S(=O)(=O)c1cccc2c(N(C)C)cccc12 | 99.5 | 112% (inactive) | 99.5% (inactive) | 107% (inactive) | 93.3% (inactive) | 4.14% (inactive) | 89.2 | 93.3 | -4.93% (inactive) | -4.52% (inactive)
27 | Cc1nnc(SCC(=O)N2CCN(S(=O)(=O)c3ccccc3)CC2)[nH]c1=O | 109 | 98.5% (inactive) | 109% (inactive) | 109% (inactive) | 107% (inactive) | 15.5% (inactive) | 91.2 | 107 | -6.67% (inactive) | -2.9% (inactive)
28 | CCC(Sc1ncccc1C(=O)O)C(=O)N1CCCC1 (stereo not given) | 92 | 93.5% (inactive) | 92% (inactive) | 95.5% (inactive) | 101% (inactive) | 14% (inactive) | 87.2 | 101 | 2.47% (inactive) | -5.9% (inactive)
